Screens deposited in PubChem by Broad Institute.
This is a sample that favours compounds with a hit; in the whole collection about 3.1% have one here.
HIV Env fusion – blocks HIV Env-driven cell-cell fusion; actives 1.1% (n = 360,000); inhibition, % at 12.3 µM; HeLa-JRFL Env/CEM21 cell fusion, luciferase;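 active means mean replicate inhibition score of at least 50 and every replicate individually at or above 50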;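 further: 0% = plate neutral controls and 100% = maraviroc near 300 nM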
Ecoli rRNA inh – selective bacterial rRNA inhibition in E. coli; E. coli WT GFP vs humanized-ribosome RFP mutants, fluorescence, 24 h; stronger effect = lower value; DMSO median 0, no signal -100; GFP signal change (wild-type ribosome), % (concentration not given with the values); actives 1.6% (n = 350,000);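 active means significant combined selectivity score with lowered wild-type GFP, culture density cut under 30%, mutant RFP and density less affected; inactive means any of these conditions unmet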
Cneo AK release – causes C. neoformans cell lysis; lysis activity, % at 15 µM; actives 0.2% (n = 360,000); adenylate kinase release luminescence, 4 h; normalised: neutral wells 0, clomiphene wells 100;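 active means mean lysis activity across replicates of at least 80%, whatever share of replicates individually reach that level; inactive means mean lysis activity below 80%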
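Material: C. neoformans cells; Schedule: 4 h static compound exposure, 37 °C, read 1 h post-reagent; Measured by: adenylate kinase release luminescence; Read-out: signal increase indicating cell lysis; Controls: Clomiphene as positive lysis control.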
INS-1E GSIS act – primary screen for activators of insulin secretion dependent on glucose, INS-1E cells, GLuc reporter luminescence; INS-1E GLuc reporter insulin secretion, 2-3 h; activation, % at 16.6 µM; actives 0.61% (n = 370,000); AID 743287;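 active means lowest replicate activation of at least 40%, so every replicate reaches that level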;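 further: 0% = median of neutral control wells and 100% = median of IBMX positive control wells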
CFTR F508del cor – CFTR F508del correction in bronchial cells | CFBE cells, YFP halide quenching; stimulated with forskolin plus potentiator P3; % fluorescence drop versus neutral controls | actives 0.36% (n = 350,000) | activity (quench increase), % at 7.58 µM;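 active means mean added fluorescence quench of at least 8% versus neutral control, with both replicates also reaching 8%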;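 further: cells transiently co-express mutant CFTR-F508del with the halide-sensitive YFP; corrector assay measuring rescue of mutant channel to the surface after 24 h compound exposure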
miR122 inh – blocks miR-122 activity in Huh7 sensor cells; Huh7 miR-122 Renilla luciferase sensor, 48 h; neutral wells = 0, positive control = 100; activation (reporter increase), % at 12.5 µM; actives 0.3% (n = 340,000); AID 602342;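 active means mean replicate activation score at least 90 and every replicate individually at or above 90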;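 further: higher luciferase means less miR-122 activity so hits act as miR-122 inhibitors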
Active calls of the source: *; · = no result given; [ ] = dose if it differs, or a comment.

SMILES | HIV Env fusion | Ecoli rRNA inh | Cneo AK release | INS-1E GSIS act | CFTR F508del cor | miR122 inh
CC(NC(=O)COC(=O)c1ccccc1O)c1ccccc1 (centres undefined) | -27 | -1 | -14 | 13 | 2 | -6
CCOC(=O)c1nc(-c2ccccc2)oc1N(C)C | · | · | -18 | 84* | · | 3
COC(=O)Nc1cc(C(=O)c2ccc(Cl)cc2Cl)c[nH]1 | 12 | -47* | 1 | -9 | 3 | 1
CO[C@H]1CC[C@H]2CCN(C)C(=O)[C@@H](C)N(C)C(=O)c3cccc(C#N)c3OC[C@H]1O2 | -16[16.7 µM] | 2 | 3 | 1 | · | ·
COc1ccc(S(=O)(=O)Nc2cccc(C)c2C)c2cccnc12 | 19 | -1 | 0 | 31 | -3 | ·
Cn1c(CSCc2ccc(Cl)cc2)n[nH]c1=S | -10 | -23* | -4 | 1 | 0 | -7
C[C@H]1CN([C@@H](C)CO)C(=O)c2c(c3ccccc3n2C)-c2ccccc2CO[C@H]1CN(C)C(=O)Nc1cccc(F)c1 | 88* | 8 | · | -28 | -1 | ·
O=c1c(Cl)c(N2CCCCC2)cnn1-c1nc2ccccc2[nH]1 | -39 | · | -10 | · | · | -2
C[C@@H]1CCCCO[C@@H](CN(C)Cc2ccccc2)[C@@H](C)CN([C@@H](C)CO)C(=O)c2cc(NC(=O)Nc3ccccc3)ccc2O1 | -17[16.7 µM] | 1 | -1 | -23 | 2 | 5[16.7 µM]
CCN(C[C@H]1N[C@@](C)(C(=O)OC)[C@H]2C(=O)N(Cc3ccccc3)C(=O)[C@@H]12)C(=O)c1ccc(C(C)(C)C)cc1 | 69* | -6 | -2 | -24 | -1 | ·
CCOc1cc(NC(=O)Nc2ccc(F)cc2)c(OCC)cc1NC(=O)CC | -7 | -38* | 0 | -1 | -2 | ·
CNC(=O)c1cc(C(=O)c2ccc(C(F)(F)F)cc2)c[nH]1 | -1 | -3 | 0 | 3 | 1 | -1
C[C@@H]1CN([C@@H](C)CO)S(=O)(=O)c2ccc(C#C[C@@H](C)O)cc2O[C@H]1CN(C)Cc1ccncc1 | 8[16.7 µM] | -11 | -1 | 22 | 2 | 1[16.7 µM]
COc1cccc(-c2cnc3c(c2)C(=O)N([C@@H](C)CO)C[C@@H](C)[C@H](CN(C)Cc2ccc(C(=O)O)cc2)O3)c1 | -24[16.7 µM] | 8 | -5 | 21 | 3 | -5[16.7 µM]
CCC1(C)Cc2ccccc2-c2nc[nH]c(=O)c21 (centres undefined) | 0 | -12 | -4 | 29 | 8.6* | -3
Oc1c(C(Nc2ccccn2)c2ccccn2)ccc2cccnc12 (centres undefined) | -252 | -52 | 1 | -7 | · | 15
C[C@H]1CN([C@@H](C)CO)C(=O)c2cc(NS(=O)(=O)c3cn(C)cn3)ccc2O[C@H]1CN(C)Cc1ccccc1 | -1[16.7 µM] | 4 | -2 | 2 | -2 | -2[16.7 µM]
NNc1nc2c(F)cc(F)cc2s1 | -39 | -25* | 1 | -11 | -1 | -2
O=C(NCCCN1CCCC1=O)c1ccccc1OCc1ccc(Cl)cc1Cl | 8 | -31* | 1 | 2 | 3 | 0
CCOc1ccc(CCNC(=O)COC(=O)/C=C/c2ccccc2OC)cc1OCC | -24 | 6 | · | 47* | -1 | ·
O=C(/C=C/c1ccco1)NC(=S)NNC(=O)c1ccco1 | · | -26* | -4 | -2 | -1 | 2
CCc1nc(Nc2ccccc2)c2nnn(Cc3ccccc3)c2n1 | -9 | -30* | -2 | 1 | 3 | 8
CCCNC(=O)N1C[C@H](C)[C@@H](OC)CN(C)C(=O)c2ccc(NC(=O)CCC)cc2OC[C@H]1C | · | 1 | -4 | 7 | 0 | ·
Cc1ccc(NC(=O)CNCc2ccccc2)c(Br)c1 | -13 | -28* | · | 11 | -1 | ·
CO[C@H]1CN(C)C(=O)c2cc(NS(=O)(=O)CC(F)(F)F)ccc2OC[C@@H](C)N(Cc2cccnc2)C[C@H]1C | · | -4 | 0 | -1 | 2 | ·
SMILES | HIV Env fusion | Ecoli rRNA inh | Cneo AK release | INS-1E GSIS act | CFTR F508del cor | miR122 inh
COc1ccccc1CNC(=O)C[C@H]1CC[C@H]2[C@@H](COC[C@H](O)CN2C(=O)Nc2ccc(C(F)(F)F)cc2)O1 | · | -54 | -4 | -43 | 1 | -5[16.7 µM]
COc1ccc(-c2cccc([C@H]3[C@@H]4C=CC[C@@H](C)[C@@H]4C(=O)N3Cc3ccccc3)c2)cc1 | 43 | 14 | 2 | -5 | 0 | -1
O=C(c1c[nH]c(C(=O)N2CCN(c3ccccc3F)CC2)c1)c1cccc(Cl)c1Cl | -36 | -28* | 2 | -13 | 8 | ·
Cc1ccc(CNC(=O)CSc2nc3ccccc3[nH]2)cc1 | -81 | -13 | -4 | 2 | -1 | 1
CCN(CC)c1ccc(/C=C(/C#N)c2nc3ccc(C)cc3[nH]2)c(OC(C)C)c1 | · | 12 | -11 | 15 | 17* | 6
O=[N+]([O-])c1ccc(CN2CCN(c3ccc([N+](=O)[O-])cc3)CC2)cc1 | 22 | -9 | -1 | -6 | 0 | ·
